Bioassay records from PubChem BioAssay.
Jurkat NFkB inh = inhibitors of the PMA/ionomycin-induced NF-kB reporter in Jurkat cells | PMA/ionomycin-induced NF-kB luciferase reporter, luminescence | inhibition, % at 4 µM | actives 0.53% (n = 330,000); in the data active means inhibition above about 50%
NR2E3 ag-1 = activates human photoreceptor nuclear receptor NR2E3; inhibition of corepressor binding, % at 4.78 µM; AID 2300; GST-NR2E3/biotin-RetCOR TR-FRET, 1536-well; actives 0.12% (n = 320,000);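 active means percent inhibition above the cutoff of mean plus 3 SD of all tested compounds, set per screening campaign, cut at about 20% in these data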;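 further: 0% = DMSO wells and 100% = biotin wells as full block of FRET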
Target sequence (Q9Y5X4 whole entry, looked up): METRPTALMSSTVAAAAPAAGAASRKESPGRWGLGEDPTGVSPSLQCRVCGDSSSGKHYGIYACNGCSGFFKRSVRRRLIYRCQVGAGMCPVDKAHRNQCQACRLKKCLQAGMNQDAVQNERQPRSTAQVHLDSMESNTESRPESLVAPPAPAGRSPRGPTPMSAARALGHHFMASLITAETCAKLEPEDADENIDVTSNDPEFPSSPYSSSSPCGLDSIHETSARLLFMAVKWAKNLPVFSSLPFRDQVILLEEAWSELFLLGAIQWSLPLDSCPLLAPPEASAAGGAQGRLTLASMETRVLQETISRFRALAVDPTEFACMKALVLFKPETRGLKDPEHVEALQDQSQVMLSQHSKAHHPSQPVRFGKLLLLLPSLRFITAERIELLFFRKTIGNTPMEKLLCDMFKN
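system = GST-tagged NR2E3 plus biotinylated RetCOR corepressor | input = 1.35 nM GST-NR2E3 | also added = 7 nM biotin-RetCOR | schedule = 5 h incubation at 4 °C | measured by = TR-FRET with europium anti-GST and streptavidin-D2, 340 nm excitation | read-out = percent loss of FRET ratio relative to control wells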
NR2E3 ag-2 = activates human NR2E3 receptor. Q9Y5X4. CHO-S Gal4-NCOR/VP16-NR2E3 two-hybrid, luciferase. inhibition of corepressor binding, % at 3.98 µM. actives 0.35% (n = 360,000). AID 602229;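 active means inhibition above the mean of all tested compounds plus 3 SD, cut at about 70% in these data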;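 further: 0% = DMSO with NR2E3 transfected cells and 100% = cells lacking NR2E3 construct; higher means lower luciferase signal from less NR2E3 corepressor binding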
697 NFkB inh = lowers PMA/ionomycin-induced NF-kB signal in 697 B cells; AID 435022; actives 0.33% (n = 330,000); 697 B-cell NF-kB luciferase reporter, 16 h; inhibition, % at 4 µM; in the data active means inhibition above about 35%
GalR3 antag = antagonists of human GalR3; O60755; HEK293 GalR3-CNG cAMP membrane potential fluorescence; galR3 body fused to GalR1 C-terminus; inhibition, % at 3 µM; actives 0.44% (n = 360,000);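 active means inhibition above the screen-wide average plus 3 SD, cut at about 13% in these data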;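 further: forskolin and galanin both at EC90 stimulate the cells; cAMP rise reported by CNG channel membrane potential dye signal; 0% = forskolin plus galanin with DMSO and 100% = forskolin alone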
Target sequence (O60755 1-299 limits assumed): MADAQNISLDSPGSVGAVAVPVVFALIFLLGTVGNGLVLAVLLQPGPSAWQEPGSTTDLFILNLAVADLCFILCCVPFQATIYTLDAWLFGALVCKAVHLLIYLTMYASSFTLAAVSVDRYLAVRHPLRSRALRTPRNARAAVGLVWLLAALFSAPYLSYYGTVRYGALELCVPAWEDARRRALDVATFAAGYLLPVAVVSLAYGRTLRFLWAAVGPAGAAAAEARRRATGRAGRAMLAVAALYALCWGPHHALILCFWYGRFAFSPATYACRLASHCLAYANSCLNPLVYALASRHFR
Gli-Sufu antag = blocks Gli-Sufu signaling in a luciferase reporter | Sufu-KO-LIGHT fibroblasts, Gli luciferase reporter luminescence | inhibition, % at 5 µM | actives 0.74% (n = 340,000);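 active means inhibition above about 55%, limit read from the data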;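 further: 0% = DMSO-treated cells and 100% = wells with medium but no cells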
697 NFkB conf = lowers PMA/ionomycin-induced NF-kB signal in 697 B cells; AID 449746; 697 B-cell NF-kB luciferase, 16 h; inhibition, % at 4 µM; actives 35% (n = 2,000); shares compounds with 697 NFkB inh; in the data active means inhibition mostly above about 28%, no sharp cut-off; inactive means mostly below about 22%
* hit, by the source's call; i = inactive; · = not tested or not shown. Only some compounds are listed: those with a hit (about 1.8% of all), similar ones and a draw of the others.

SMILES	Jurkat NFkB inh	NR2E3 ag-1	NR2E3 ag-2	697 NFkB inh	GalR3 antag	Gli-Sufu antag	697 NFkB conf
Cc1ccc(/C=C2\CCC3=C2OC(N)=C(C#N)C3c2ccc(C)cc2)cc1 (configuration not stated)	-16.9	2.7	-14.5	-8.8	·	-10.8	·
COc1ccc(CC(=O)Nc2cccc(-c3ccc4nnc(C)n4n3)c2)cc1	19.6	-0.4	1.2	35.0	-5.3	14.3	28.5*
COc1ccc(S(=O)(=O)n2ccc(-c3cnc(-c4ccccc4)s3)n2)cc1	-55.8	0.0	-64.9	-22.8	0.3	-24.1	·
CCOc1cc(/C=C(/C#N)c2nc3ccccc3[nH]2)ccc1Oc1ccc([N+](=O)[O-])cn1	9.0	1.8	-22.2	39.7*	-8.8	16.5	7.4
CCN1C(=O)c2cccc3c(S(=O)(=O)N4CCC(C)CC4)ccc1c23	-19.4	4.7	7.2	41.1*	-4.5	35.7	46.5*
C#CCN1CC(COCCCC)Oc2cccc(Oc3ccc(C(C)(C)C)c(C)c3)c2S1(=O)=O (configuration not stated)	·	·	·	·	-7.0	·	·
N=c1ccn(Cc2c(Cl)cccc2Cl)cc1	41.6	-2.6	-12.3	46.6*	6.6	5.3	56.9*
Cc1nn(Cc2ccccc2Cl)c(C)c1C(=O)Nc1nnc(C2CC2)s1	-54.4	-3.9	-14.8	i	-2.3	-22.4	i
CSCCC(=O)N(C)CC1CCCN(CCc2cccc(C(F)(F)F)c2)C1 (configuration not stated)	5.7	0.7	-32.0	-1.8	-10.3	21.6	·
Cc1ccc(C(=O)N(C)[C@H]2C[C@H]3c4[nH]c5c(-c6ccccc6)cccc5c4CCN3C(=O)[C@H]2[C@H](C)O)cc1	·	·	·	·	4.6	·	·
COC(=O)C1=C(C)N(Cc2ccccc2C(F)(F)F)C(=NCc2cccc(C(F)(F)F)c2)NC1c1cccc(Cl)c1 (configuration not stated)	·	·	·	·	-8.5	·	·
COc1ccccc1C(=O)NC(=S)Nc1cccnc1Cl	-125.0	-1.5	-78.1	-250.1	-8.2	-51.7	-331.5
CCN(CC)S(=O)(=O)c1ccc(N/N=C/c2cccnc2)nc1	-4.3	3.9	-17.3	27.2	-6.0	-1.8	·
O=C(CNC(=O)c1cc2ccccc2o1)NCc1cccs1	0.9	0.4	-1.0	-2.1	1.3	-5.3	·
Cc1ccc2oc(-c3ccc(NC(=O)c4cccnc4)cc3)nc2c1	-75.7	0.9	-144.2	-395.5	-1.1	-24.9	-368.8
CC(C)CC(=O)Nc1ccc2oc(-c3cccnc3)nc2c1	-42.7	2.4	-51.0	-55.1	-3.3	-52.0	·
O=C(NC(CC1=CCCCC1)c1ccccc1)C(F)(F)F (configuration not stated)	·	·	·	·	-7.3	·	·
Cc1ccc(-c2csc(N/N=C/c3ccco3)n2)c(C)c1	-88.6	2.1	-89.0	-402.7	-1.8	-13.3	-20.4
O=C(NCC1CC1)c1ccc(Nc2nc3ccc(Br)cc3[nH]2)cc1	-5.5	2.5	5.4	5.7	-2.9	0.6	·
COc1cc2c(c3c1c(=O)c1ccccc1n3C)C=CC(C)(C)O2	·	·	·	·	-11.4	·	·
FC(F)(F)c1cc(CCN2CCNC[C@H]2Cc2cccc3ccccc23)cc(C(F)(F)F)c1	19.6	-2.8	-13.9	36.0*	-3.4	-3.9	13.2
CCOC(=O)C1CCN(c2ncnc3c2cnn3-c2ccc(OC)cc2)CC1	-4.1	-0.8	1.1	47.1*	-3.4	6.6	36.5*
COc1ccccc1CCn1cnc(-c2cccc(Br)c2)c1C(C)C	·	·	·	·	-4.2	·	·
COc1ccc(CCNc2cc(C)nc3c(-c4ccccc4)cnn23)cc1OC	-49.3	1.8	-51.5	-173.5	-0.2	-25.3	·
CCS(=O)(=O)c1ccc(OC)c(N=Nc2ccc(O)c3ncccc23)c1	5.5	-3.1	-15.3	-20.4	-5.6	11.1	·
SMILES	Jurkat NFkB inh	NR2E3 ag-1	NR2E3 ag-2	697 NFkB inh	GalR3 antag	Gli-Sufu antag	697 NFkB conf
COC(=O)Cc1ccc(NC(=O)c2ccccc2Cl)cc1	-1.5	4.3	-13.7	34.3	-1.3	-9.2	·
COc1ccc2c(c1)c(CC(=O)OCC(=O)O)c(C)n2C(=O)c1ccc(Cl)cc1	11.2	1.1	-0.8	12.1	-0.2	-18.5	·
CCOC(=O)Oc1c(OC)cc(C(=O)O[C@@H]2C[C@@H]3CN4CCc5c([nH]c6cc(OC)ccc56)[C@H]4C[C@@H]3[C@H](C(=O)OC)[C@H]2OC)cc1OC	11.1	-0.2	-8.6	36.9*	0.2	6.7	25.5
O=C(c1ccc(Cn2c(=S)[nH]c3cc4c(cc3c2=O)OCO4)cc1)N1CCN(c2ncccn2)CC1	19.1	-2.4	·	55.6*	·	·	-7.1
O=C(Nc1cc(C(=O)N2CCCC2)ccc1N1CCCC1)c1ccccc1F	11.2	0.3	-36.0	43.8*	-7.7	3.8	-5.0
COc1ccccc1C(=O)Nc1ccc2ccccc2c1	-80.1	-1.6	-124.3	-90.8	-5.5	-13.8	·
CCCn1c(SCC(=O)Nc2sc(C)c(C)c2C#N)nnc1C(C)C	18.8	3.7	-38.8	8.1	-4.4	-0.7	·
O=C(Nc1ccncc1)Nc1cccc(Cl)c1	-17.2	2.0	-31.5	-18.3	-2.0	-5.9	·
C[C@@H]1NS(=O)(=O)c2c(F)cccc2O[C@@H]1c1ccccc1	·	·	·	·	-5.1	·	·
CC(C)C[C@H](NC(=O)c1nc[nH]c1C(=O)N1CCN(C(=O)OC(C)(C)C)CC1)C(=O)OC(C)(C)C	-16.1	-1.3	29.6	i	-5.9	6.6	i
Cc1ccc(S(=O)(=O)c2cc3c(=O)n4ccccc4nc3n(Cc3ccco3)c2=N)cc1C	21.5	-0.5	·	40.5*	0.4	-8.8	0.0
CCCCOc1ccc(NC(=O)C(=O)NCCCn2ccnc2)cc1	10.4	-3.0	-10.7	54.1*	-6.2	23.2	57.5*
O=C(Nc1cc(Cl)ccc1F)C1=COCCO1	-0.5	-0.5	-30.4	3.5	-2.8	2.8	·
CC(C)N(Cc1nccn1C)C(=O)c1cc(COc2ccc3ncccc3c2)on1	21.5	0.3	15.2	-19.7	-10.1	20.9	·
Cc1c(OCc2ccc(C(=O)O)cc2)ccc2c(-c3ccccc3)cc(=O)oc12	4.9	2.9	-4.9	36.6*	4.2	3.3	7.2
CC(=O)Oc1ccc2nc(/C=C/c3ccccc3)oc(=O)c2c1	-6.9	2.2	-2.5	-20.5	-7.7	-3.2	·
CCOc1ccccc1NC(=O)c1ccc2c(=O)n3c(nc2c1)CCCCC3	-5.4	-1.3	1.1	-30.9	-6.4	17.4	·
CCn1c(=O)cc(SCC(=O)N2CCN(C)CC2)c2ccccc21	-4.2	2.4	-6.8	41.9*	-4.7	26.1	34.4*
